From PubChem BioAssay
E coli WT exp = growth inhibitors of wild-type E. coli, primary screen, strain BW25113, expanded library, OD600 | OD600 absorbance | growth inhibition, % at 100 µM | hit rate 0.15% among 98,000 | AID 710, 2007;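 active = growth inhibition above about 50% at one test dose, limit read from the data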;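 note: growth measured after 20 h incubation at 37 °C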
CYP2C9 activ = human CYP2C9 activators, primary screen, biochemical, luminescence | Cytochrome P450 2C9 (Homo sapiens), P11712 | recombinant CYP2C9, luciferin-H conversion; active compounds read high; factor 1 = untreated enzyme, 0 = blocked | hit rate 1.4% among 96,000 | AID 1024, 2008 | activation factor at 5 µM;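 active = activation factor of 2 or more for CYP2C9 at a 5 µM dose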;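 note: 0 = sulfaphenazole-blocked wells and 1 = vehicle-only wells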
CYP2C9 inhib = blockers of cytochrome P450 2C9 activity – biochemical, luminescence, ADME assay, primary screen; P11712; CYP2C9 Supersomes, luciferin-H conversion; inhibition, % at 5 µM; hit rate 20% among 96,000; AID 777, 2007;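 active = blocking of liver enzyme CYP2C9 beyond about 50% at 5 µM, limit read from the data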
CYP2C19 inh = blockers of cytochrome P450 2C19 activity – biochemical, luminescence, ADME assay, primary screen | P33261 | CYP2C19 Supersomes, luciferin-H EGE luminescence, 30 min | inhibition, % at 5 µM | hit rate 21% among 96,000 | AID 778, 2007;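 active = CYP2C19 inhibition above a set limit at 5 µM in the primary screen, cut at about 50% in these data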;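 note: plate controls were negative control wells for no effect and 2.5 mM tranylcypromine positive control for full effect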
Target sequence (P33261 whole entry, looked up): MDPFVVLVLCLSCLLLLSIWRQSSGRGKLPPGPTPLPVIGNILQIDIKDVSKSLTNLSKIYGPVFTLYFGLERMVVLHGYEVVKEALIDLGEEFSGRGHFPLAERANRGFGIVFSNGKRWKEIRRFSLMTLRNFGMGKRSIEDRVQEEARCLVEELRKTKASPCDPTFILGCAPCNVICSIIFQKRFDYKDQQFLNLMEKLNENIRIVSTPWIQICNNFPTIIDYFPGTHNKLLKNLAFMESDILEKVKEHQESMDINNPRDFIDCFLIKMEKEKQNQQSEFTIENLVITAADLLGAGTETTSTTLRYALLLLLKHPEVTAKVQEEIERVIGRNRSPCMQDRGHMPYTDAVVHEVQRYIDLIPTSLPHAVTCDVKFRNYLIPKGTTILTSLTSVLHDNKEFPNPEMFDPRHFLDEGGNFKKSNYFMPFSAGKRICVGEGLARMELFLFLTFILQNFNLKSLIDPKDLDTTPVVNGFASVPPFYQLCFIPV
CYP2C19 act = human CYP2C19 activators, primary screen, biochemical, luminescence | Cytochrome P450 2C19 (Homo sapiens), P33261 | recombinant CYP2C19, luciferin-H EGE luminescence; active compounds read high; 0 = fully inhibited enzyme, 1 = untreated enzyme | activation factor at 5 µM | 96,000 tested, under 10 active | AID 1025, 2008;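 active = activation factor of at least 2 at 5 µM in the primary screen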;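 note: 0 = wells with 2.5 mM tranylcypromine and 1 = vehicle-only wells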
Ecoli tolC = growth inhibitors of E. coli tolC mutant, primary screen, strain BW25113 ΔtolC::kan, 384-well; OD615; growth inhibition, % at 10 µM (by protocol); hit rate 2.2% among 65,000; AID 573, 2007;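 active = growth inhibition at or above a cutoff equal to the mean over every tested compound plus 3 SD, cut at about 60% in these data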;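 note: growth measured after 20 h incubation at 37 °C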
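Test system: tolC-deleted E. coli BW25113; medium: LB with kanamycin 50 µg/mL; compound: single-point testing at 10 µM; incubation: 20 h compound exposure of bacteria at 37 °C; signal: OD at 615 nm; evaluation: growth inhibition in percent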
An asterisk follows results filed as active; · = no result shown. Hits are enriched below; roughly 29% of the tested compounds scored in any of these assays.

SMILES | E coli WT exp | CYP2C9 activ | CYP2C9 inhib | CYP2C19 inh | CYP2C19 act | Ecoli tolC
Cc1sc2nc3n(c(=O)c2c1C)NC(=O)CC3 | 0 | · | · | · | · | -3
CC(=O)c1sc(N2C(=O)c3oc4ccccc4c(=O)c3C2c2ccc(C)o2)nc1C (stereo not given) | · | · | · | · | · | 4
CC(C)c1cc(NC(=O)CSc2nnc(-c3ccccc3F)n2C)on1 | 9 | 0.4 | 58* | 40 | 0.6 | 6
Cc1ccc(CCN2CC(C(=O)NCCCOC(C)C)CC2=O)cc1 (stereo not given) | -3 | 1 | 2 | -6 | 1.1 | ·
Clc1ccccc1CSc1nc2ccncc2[nH]1 | 14 | 0.7 | 32 | 99* | 0 | ·
CCn1c(SCC(=O)c2ccc3ccccc3c2)nnc1-c1ccco1 | -2 | 0.6 | 40 | 19 | 0.8 | ·
O=C1NC2(Nc3ccccc31)C(=O)Nc1ccccc12 (stereo not given) | -6 | 0.9 | 9 | -3 | 1 | -3
COCCCNC(=O)c1ccccc1NS(=O)(=O)c1ccc(C)cc1 | -4 | 0.7 | 32 | 74* | 0.3 | -4
O=C(NC1(C(F)(F)F)NC(=O)N(Cc2cccnc2)C1=O)c1ccc(F)cc1 (stereo not given) | 0 | 0.7 | 31 | 34 | 0.7 | ·
COc1ccccc1CN1CC(C(=O)NC2CCCCC2)CC1=O (stereo not given) | 2 | 1.2 | -20 | 12 | 0.9 | -25
Cc1ccc(-c2nc(NC(=O)c3nn(C)cc3[N+](=O)[O-])sc2C)cc1C | -6 | 0.5 | 54* | -4 | 1 | ·
CCOC(=O)C1=C(O)/C(=C/c2ccc(CNC(=O)C(=O)Nc3ccc(C)cc3)o2)N=C1C | -1 | 0.1 | 90* | 66* | 0.3 | ·
COc1ccc(S(=O)(=O)NCCc2ccccc2)cc1 | 7 | 0.8 | 22 | 95* | 0 | ·
Cc1ccc(-c2nnc(SCc3nc(N)nc(Nc4ccccc4C)n3)n2N)cc1 | 2 | 0.6 | 37 | 42 | 0.6 | ·
N#Cc1c(-c2cccs2)nc(SCC(=O)c2cccs2)[nH]c1=O | 2 | 0 | 98* | 34 | 0.7 | ·
CC1(C(=O)N2CC3(CC(c4ccccc4)=NO3)C[C@H]2C(=O)NCC(N)=O)CC1 (stereo not given in full) | 1 | 1.1 | -12 | 7 | 0.9 | ·
CC(=O)c1cccc(NC(=O)C2CCCC2)c1 | 3 | 0.9 | 14 | 14 | 0.9 | -5
Cc1ccc(S(=O)(=O)NCCNC(=O)c2cc(OCC(F)(F)F)ccc2OCC(F)(F)F)cc1 | -2 | 1 | 4 | 45 | 0.6 | ·
CCN(c1cccc(C)c1)S(=O)(=O)c1cccc2nsnc12 | 9 | 0.5 | 53* | 89* | 0.1 | 32
COc1ccc2noc3c2c1C(=O)c1ccccc1-3 | · | · | · | · | · | 23
O=C(Cn1sc2ccccc2c1=O)NC12CC3CC(CC(C3)C1)C2 | 2 | 0.1 | 90* | 39 | 0.6 | ·
CCn1cc(C(=O)NCc2cccnc2)c(=O)c2cc(F)c(N3CCN(C(=O)c4ccco4)CC3)cc21 | 97* | 0.3 | 68* | 16 | 0.8 | ·
COc1ccccc1NC(=O)Nc1ccc2c(c1)OCCO2 | 4 | 0.5 | 54* | 82* | 0.2 | 15
COc1ccc(-c2nc(SC)n(S(=O)(=O)c3ccccc3)n2)cc1 | · | 0.4 | 62* | 69* | 0.3 | 40
COc1cc(OC)cc(C(C(=O)NCc2ccccc2)N(Cc2ccco2)C(=O)c2ccno2)c1 (stereo not given) | -13 | 0.4 | 60* | 69* | 0.3 | 0
SMILES | E coli WT exp | CYP2C9 activ | CYP2C9 inhib | CYP2C19 inh | CYP2C19 act | Ecoli tolC
CC(C)[C@H](NC(=O)OC(C)(C)C)c1nnc(SCc2cccc(F)c2)o1 | 5 | 1 | -2 | 5 | 1 | 49
CCC(C(=O)NC1CCCC1)N(C(=O)Cn1nnc(-c2ccc(OC)c(OC)c2)n1)C1CCCCC1 (stereo not given) | -5 | 0.5 | 52* | 72* | 0.3 | 29
CC(=O)C1=C(O)C(=O)N(Cc2ccccc2)C1c1cccs1 (stereo not given) | -5 | 0.7 | 32 | -3 | 1 | 8
O=S(=O)(NCCc1ccccn1)c1cccs1 | 7 | 1.1 | -14 | 8 | 0.9 | -8
COc1cc(NC(=O)c2ccco2)ccc1NC(=O)c1ccccc1Cl | -5 | 0.3 | 72* | 51* | 0.5 | 14
Clc1cccc(NCc2nnc(SCc3ccccc3)o2)c1 | 7 | 0.2 | 83* | 82* | 0.2 | 99*
CCCOc1ccc(C(C)(O)CN2CCOCC2)cc1 (stereo not given) | 3 | 0.6 | 44 | 54* | 0.5 | 17
CCOC(=O)c1c(OCC)[nH]c2ccc(O)cc12 | 7 | 1.6 | -62 | -3 | 1 | ·
CCCN1C2=C(C(=O)CC(C)(C)C2)C(c2ccc(F)cc2)C2=C1c1ccccc1C2=O (stereo not given) | -11 | 0.3 | 75* | -14 | 1.1 | ·
Cn1nc(C(F)(F)F)c(/C=N/OC(=O)c2ccccc2)c1Sc1ccc(Cl)cc1 | -5 | 0.1 | 89* | 34 | 0.7 | ·
CCCCc1nc(N2CCOCC2)c(C#N)c2c1CCCC2 | 5 | 0.5 | 49 | 30 | 0.7 | 27
O=C(CN1/C(=C(/O)c2ccccc2)C(=O)c2ccccc2S1(=O)=O)c1ccccc1 | 8 | 0.5 | 48 | 11 | 0.9 | ·
COc1ccc(/C=N/NC(=O)CC(=O)NCc2cccnc2)cc1 | 10 | 0.8 | 19 | -8 | 1.1 | ·
CC1CCN(CCCn2c(=S)[nH]c3ccc(N4CCOCC4)cc3c2=O)CC1 | -1 | 0.9 | 14 | -14 | 1.1 | -18
C=C(C)Cn1c(CNC(C)=O)nc2ccccc21 | 1 | · | · | · | · | -5
O=C(Cn1nc(-c2ccccc2F)ccc1=O)NCc1ccc2c(c1)OCO2 | -11 | 0.4 | 56* | 72* | 0.3 | -20
Cc1cccc(N2C(=S)N=C(Nc3c(C)cccc3C)C23CCOC(C)(C)C3)c1 (stereo not given) | -16 | 1.1 | -14 | -14 | 1.1 | ·
CCC1CCCCN1C(=O)CSc1nc(N)c(NC(=O)c2ccc(OC)c(OC)c2)c(=O)[nH]1 (stereo not given) | 1 | 0.9 | 13 | -4 | 1 | -5
COc1cccc(NC(=O)N(Cc2cc3cc(C)cc(C)c3[nH]c2=O)CC2COCCO2)c1 (stereo not given) | -3 | 0.4 | 57* | 29 | 0.7 | 26
